Data as given in ChEMBL document CHEMBL3421565, “β-D-2'-C-Methyl-2,6-diaminopurine Ribonucleoside Phosphoramidates are Potent and Selective Inhibitors of Hepatitis C Virus (HCV) and Are Bioconverted Intracellularly to Bioactive 2,6-Diaminopurine and Guanosine 5'-Triphosphate Forms” (J Med Chem, 2015).

Assays:
Hepatitis C virus [1] = experiment: Antiviral activity against HCV infected in human HuH7 cells assessed as reduction in replicon RNA levels incubated for 5 days by RT-PCR assay; type: functional, organism-based, Hepacivirus hominis; details: Huh-7, 120 h
Summary of the method: (§1)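 Huh-7 clone B cells carrying HCV replicon RNA, seeded at 3000 cells/well; compounds added in dose response in triplicate right after seeding. Incubated 5 days at 37 °C, 5% CO₂. Total RNA extracted; replicon RNA and rRNA internal control co-amplified by one-step multiplex real-time RT-PCR. Antiviral effect taken as ΔCt versus no-drug control; cytotoxicity read from rRNA reduction.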

Vero = experiment: Cytotoxicity against African green monkey Vero cells assessed as reduction in cell viability incubated for 5 days by Cell-titer 96 aqueous one solution cell proliferation assay; type: cell-based; details: chlorocebus sabaeus, vero, 120 h
[2] = Toxicity in human PC3 cells assessed as effect on GAPDH levels at 100 uM; type: cell-based; details: pc-3, 100 µM
[3] = Toxicity in human PC3 cells assessed as effect on thymidine uptake at 100 uM; type: cell-based; details: pc-3, 100 µM
HepG2 [4] = experiment: Mitochondrial toxicity in human HepG2 cells assessed as effect on mitochondrial cytochrome c oxidase subunit 2 DNA level incubated for 14 days by real-time PCR method; type: cell-based; details: hepg2, 336 h
Summary of the method: (§2)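 HepG2 cells in DMEM with 4.5 g/L glucose and 10% heat-inactivated FBS, seeded at 5000 cells/well on collagen; compounds added 1 day later at final 1–50 μM. Medium and compound renewed every 3–4 days for 14 days; duplicates in two independent experiments. COXII mtDNA and nuclear β-actin DNA measured by real-time PCR, normalised to untreated control; IC₅₀ calculated.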

HepG2 [5] = experiment: Mitochondrial toxicity in human HepG2 cells assessed as effect on nuclear beta-actin DNA level incubated for 14 days by real-time PCR method; type: cell-based; details: hepg2, 336 h; summary of the method: as §2
HepG2 [6] = experiment: Mitochondrial toxicity in human HepG2 cells assessed as induction of lactic acid levels at 1 uM incubated for 14 days; type: cell-based; details: hepg2, 336 h
Summary of the method: (§3)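 After 14 days of HepG2 exposure to compound (same culture regimen as the mtDNA assay), lactic acid in culture supernatant quantified with a D-/L-lactic acid kit by absorbance. Results expressed as % lactic acid over % nuclear DNA (β-actin control); mean of triplicates from a single plate.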

HepG2 [7] = experiment: Mitochondrial toxicity in human HepG2 cells assessed as induction of lactic acid levels at 10 uM incubated for 14 days; type: cell-based; details: hepg2, 336 h; summary of the method: as §3
HepG2 [8] = experiment: Mitochondrial toxicity in human HepG2 cells assessed as induction of lactic acid levels at 50 uM incubated for 14 days; type: cell-based; details: hepg2, 336 h; summary of the method: as §3
Hepatitis C virus [9] = experiment: Antiviral activity against HCV genotype 1a infected in human HuH7 cells assessed as reduction in replicon RNA levels incubated for 5 days by RT-PCR assay; type: functional, cell-based, Hepacivirus hominis; details: subtype 1a, Huh-7, 120 h; summary of the method: as §1
Hepatitis C virus [10] = experiment: Antiviral activity against HCV genotype 1b infected in human HuH7 cells assessed as reduction in replicon RNA levels incubated for 5 days by RT-PCR assay; type: functional, cell-based, Hepacivirus hominis; details: Huh-7, 120 h; summary of the method: as §1
Hepatitis C virus [11] = experiment: Antiviral activity against HCV genotype 2a infected in human HuH7 cells assessed as reduction in replicon RNA levels incubated for 5 days by RT-PCR assay; type: functional, cell-based, Hepacivirus hominis; details: Huh-7, 120 h; summary of the method: as §1
Hepatitis C virus [12] = experiment: Antiviral activity against HCV genotype 2b chimera with HCV genotype 1b Con1 backbone containing HCV genotype 2b NS5B gene infected in human HuH7 cells assessed as reduction in replicon RNA levels incubated for 5 days by RT-PCR assay; type: functional, cell-based, Hepacivirus hominis; details: Huh-7, 120 h; summary of the method: as §1
Hepatitis C virus [13] = experiment: Antiviral activity against HCV genotype 3a chimera with HCV genotype 1b Con1 backbone containing HCV genotype 3a NS5B gene infected in human HuH7 cells assessed as reduction in replicon RNA levels incubated for 5 days by RT-PCR assay; type: functional, cell-based, Hepacivirus hominis; details: Huh-7, 120 h; summary of the method: as §1
Hepatitis C virus [14] = experiment: Antiviral activity against HCV genotype 4a chimera with HCV genotype 1b Con1 backbone containing HCV genotype 4a NS5B gene infected in human HuH7 cells assessed as reduction in replicon RNA levels incubated for 5 days by RT-PCR assay; type: functional, cell-based, Hepacivirus hominis; details: Huh-7, 120 h; summary of the method: as §1
Hepatitis C virus [15] = experiment: Antiviral activity against HCV genotype 5a chimera with HCV genotype 1b Con1 backbone containing HCV genotype 5a NS5B gene infected in human HuH7 cells assessed as reduction in replicon RNA levels incubated for 5 days by RT-PCR assay; type: functional, cell-based, Hepacivirus hominis; details: Huh-7, 120 h; summary of the method: as §1
Hepatitis C virus [16] = experiment: Antiviral activity against HCV genotype 1b containing NS5A Y93H mutant infected in human HuH7 cells assessed as reduction in replicon RNA levels incubated for 5 days by RT-PCR assay; type: functional, cell-based, Hepacivirus hominis; details: Huh-7, 120 h; summary of the method: as §1
Hepatitis C virus [17] = experiment: Antiviral activity against HCV genotype 1b containing NS3 R155K mutant infected in human HuH7 cells assessed as reduction in replicon RNA levels incubated for 5 days by RT-PCR assay; type: functional, cell-based, Hepacivirus hominis; details: Huh-7, 120 h; summary of the method: as §1
Hepatitis C virus [18] = experiment: Antiviral activity against HCV genotype 1b containing NS5B S282T mutant infected in human HuH7 cells assessed as reduction in replicon RNA levels incubated for 5 days by RT-PCR assay; type: functional, cell-based, Hepacivirus hominis; details: Huh-7, 120 h; summary of the method: as §1
Hepatitis C virus [19] = experiment: Antiviral activity against HCV genotype 1b containing NS5B C316Y mutant infected in human HuH7 cells assessed as reduction in replicon RNA levels incubated for 5 days by RT-PCR assay; type: functional, cell-based, Hepacivirus hominis; details: Huh-7, 120 h; summary of the method: as §1
Hepatitis C virus [20] = experiment: Antiviral activity against HCV genotype 1b containing NS5B C445F mutant infected in human HuH7 cells assessed as reduction in replicon RNA levels incubated for 5 days by RT-PCR assay; type: functional, cell-based, Hepacivirus hominis; details: Huh-7, 120 h; summary of the method: as §1
Hepatitis C virus [21] = experiment: Antiviral activity against HCV genotype 1b containing NS5B M414I mutant infected in human HuH7 cells assessed as reduction in replicon RNA levels incubated for 5 days by RT-PCR assay; type: functional, cell-based, Hepacivirus hominis; details: Huh-7, 120 h; summary of the method: as §1
Hepatitis C virus [22] = experiment: Antiviral activity against HCV genotype 1b containing NS5B P495A mutant infected in human HuH7 cells assessed as reduction in replicon RNA levels incubated for 5 days by RT-PCR assay; type: functional, cell-based, Hepacivirus hominis; details: Huh-7, 120 h; summary of the method: as §1
[23] = Drug metabolism in human HuH7 cells assessed as 2'-C-Me-DAPN-TP level per million cells at 50 uM incubated for 4 hrs at 37 degC by LC-MS/MS method; type: ADME, cell-based; details: huh-7, 4 h
Summary of the method: (§4)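 Huh-7 cells (after attachment) or freshly plated primary human hepatocytes (after overnight acclimatation), 1 × 10⁶ cells/well, exposed to 50 μM compound for 4 h at 37 °C. Cells washed twice with ice-cold PBS and extracted overnight at −20 °C in 70% methanol containing 20 nM ddATP. Mono-, di- and triphosphates quantified by LC–MS/MS as pmol/10⁶ cells; three replicates.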

[24] = Drug metabolism in human HuH7 cells assessed as 2'-C-Me-DAPN-TP level per million cells at 50 uM incubated for 4 hrs at 37 degC by LC-MS/MS method relative to DAPN; type: ADME, cell-based; details: huh-7, 4 h; summary of the method: as §4
[25] = Drug metabolism in human primary hepatocytes assessed as 2'-C-Me-DAPN-TP level at 50 uM incubated for 4 hrs at 37 degC by LC-MS/MS method; type: ADME, cell-based, Hepatocyte; summary of the method: as §4

Compound: CCOC(=O)CCc1ccccc1O[P@@](=O)(N[C@@H](C)C(=O)OCC)OC[C@H]1O[C@@H](n2cnc3c(N)nc(N)nc32)[C@](C)(O)[C@H]1O
- EC50 (Hepatitis C virus [1]): 200 nM
- EC90 (Hepatitis C virus [1]): 700 nM
- CC50 (Vero): > 100000 nM
- Activity [2]: Non-toxic
- Activity [3]: Non-toxic
- CC50 (HepG2 [4]): > 50000 nM
- CC50 (HepG2 [5]): > 50000 nM
- Activity (HepG2 [6]): 150%
- Activity (HepG2 [7]): 120%
- Activity (HepG2 [8]): 110%
- EC50 (Hepatitis C virus [9]): 350 nM
- EC90 (Hepatitis C virus [9]): 740 nM
- EC50 (Hepatitis C virus [10]): 260 nM
- EC90 (Hepatitis C virus [10]): 390 nM
- EC50 (Hepatitis C virus [11]): 260 nM
- EC90 (Hepatitis C virus [11]): 700 nM
- EC50 (Hepatitis C virus [12]): 290 nM
- EC90 (Hepatitis C virus [12]): 420 nM
- EC50 (Hepatitis C virus [13]): 230 nM
- EC90 (Hepatitis C virus [13]): 390 nM
- EC50 (Hepatitis C virus [14]): 390 nM
- EC90 (Hepatitis C virus [14]): 890 nM
- EC50 (Hepatitis C virus [15]): 320 nM
- EC90 (Hepatitis C virus [15]): 640 nM
- EC50 (Hepatitis C virus [16]): 300 nM
- EC90 (Hepatitis C virus [16]): 3000 nM
- EC50 (Hepatitis C virus [17]): 320 nM
- EC90 (Hepatitis C virus [17]): 1300 nM
- EC50 (Hepatitis C virus [18]): 100 nM
- EC90 (Hepatitis C virus [18]): 230 nM
- EC50 (Hepatitis C virus [19]): 270 nM
- EC90 (Hepatitis C virus [19]): 770 nM
- EC50 (Hepatitis C virus [20]): 120 nM
- EC90 (Hepatitis C virus [20]): 250 nM
- EC50 (Hepatitis C virus [21]): 280 nM
- EC90 (Hepatitis C virus [21]): 1100 nM
- EC50 (Hepatitis C virus [22]): 80 nM
- EC90 (Hepatitis C virus [22]): 140 nM
- Drug metabolism [23]: 9.9 pmol
- fold change (FC) [24]: 13
- fold change (FC) [25]: 7
